Experimental data gathered from unrelated publications.
Protocols differ between the studies behind these lines.
Target: Serine/threonine-protein kinase SBK1 (SBK1, Homo sapiens, UniProt Q52WX2)

| SMILES | test | conditions | quantity | value |
| --- | --- | --- | --- | --- |
| COc1cc(Cl)c(C(=O)N[C@@H](CN[C@H]2CC[C@@H](N)CC2)Cc2ccc(C#N)cc2)cc1-c1ccc(CN[C@H](C)c2ccc(C)cc2)o1 | enzyme activity, inhibitor | 1 µM | remaining activity | 98% |
| Cc1sc(C(=O)NC2COC2)cc1-n1cc(NC(=O)Nc2c(F)cccc2Cl)cn1 | enzyme activity, inhibitor | 10 µM | remaining activity | 87.5% |
| CN1CC(Oc2cnc(C#N)cc2-c2ccn3nc(NC(=O)C4CC4)cc3c2)C1 | enzyme activity, inhibitor | 1 µM | inhibition | 15% |
| COc1ccc2c(c1)O[C@H](c1ccc(OC)c(OC)c1)C[C@@H]2NC(=O)C1(c2ccc3c(c2)OC(F)(F)O3)CC1 | cell-free assay, competition with immobilised ligand | 1 µM | remaining binding | 90% |
| Cc1ccc(C(=O)Nc2ccc(CN3CCN(C)CC3)c(C(F)(F)F)c2)cc1C#Cc1cnc2cccnn12 | enzyme activity, inhibitor | 23.5 nM | remaining activity | 80% |
| CN(c1ccnc(CNc2nc(Nc3ccc4c(c3)CC(=O)N4)ncc2C(F)(F)F)n1)S(C)(=O)=O | cell-free assay, competition with immobilised ligand | 1 µM | remaining binding | 34% |
| O=C(Nc1cnn(-c2csc(C(=O)NC3COC3)c2)c1)Nc1ccccc1Cl | enzyme activity, inhibitor | 5 µM | remaining activity | 99.1% |
| Nc1ncnc2occ(-c3ccc(NC(=O)Nc4cc(C(F)(F)F)ccc4F)cc3)c12 | cell-free assay, inhibitor | 20 µM | remaining signal | 6.7% |
